24 compounds from ChEMBL document CHEMBL1938354 (Eur J Med Chem, 2012) can be followed below.

Assay [1] relates to U-937. The assay is described as follows: Growth inhibition of AKR1B10-overexpressing human U937 cells at 1 uM by trypan blue dye exclusion assay. The assay is classed as functional, cell-based. In outline: (§1)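 U937 cells were transiently transfected with pGW1 plasmid carrying AKR1B10 cDNA and resuspended in fresh growth medium. They were seeded at 5 × 10⁴ cells/ml and treated with inhibitor for 0, 24, 48 and 72 h. Viable cells were counted by trypan blue exclusion.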

For assay [2], the target named is T1, Aldo-keto reductase family 1 member B10 (Homo sapiens, UniProt O60218). The assay is described as follows: Inhibition of human recombinant N-terminus His6-tagged AKR1B10 expressed in Escherichia coli BL21 DE3 assessed as pyridine-3-aldehyde reduction by spectrometric analysis. The essentials: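 Purified recombinant 6-His AKR1B10 was assayed at 25 °C in 0.1 M potassium phosphate, pH 7.4, with 0.1 mM NADPH and 0.2 mM pyridine-3-aldehyde. Reductase rate was followed as NADPH absorbance change at 340 nm. IC50 is the mean of at least three determinations.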
Target sequence in this assay (O60218 whole entry): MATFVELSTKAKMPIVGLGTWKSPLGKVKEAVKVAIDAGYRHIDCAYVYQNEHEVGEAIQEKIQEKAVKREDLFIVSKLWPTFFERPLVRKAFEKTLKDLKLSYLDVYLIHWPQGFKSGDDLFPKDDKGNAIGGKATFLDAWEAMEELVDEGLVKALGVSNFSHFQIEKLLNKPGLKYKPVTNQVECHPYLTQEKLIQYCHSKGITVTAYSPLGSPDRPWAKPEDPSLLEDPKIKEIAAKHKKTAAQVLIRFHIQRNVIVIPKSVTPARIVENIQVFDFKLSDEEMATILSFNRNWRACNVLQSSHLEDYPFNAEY

Assay [3] concerns HeLa. The experiment in a line: Growth inhibition of human HeLa cells at 0.2 uM by trypan blue dye exclusion assay. The assay is classed as functional, cell-based.
The target in assay [4] is Aldo-keto reductase family 1 member B1 (Homo sapiens, UniProt P15121). The experiment in a line: Inhibition of human recombinant N-terminus His6-tagged AKR1B1 expressed in Escherichia coli BL21 DE3 assessed as pyridine-3-aldehyde reduction by spectrometric analysis.
Assay [5] relates to U-937. The assay is described as follows: Growth inhibition of human U937 cells at 0.2 uM by trypan blue dye exclusion assay. It is filed as functional, cell-based.
Assay [6] deals with T1, Aldo-keto reductase family 1 member B10. The assay is described as follows: Competitive inhibition at human recombinant N-terminus His6-tagged AKR1B10 expressed in Escherichia coli BL21 DE3 assessed as inhibition of NADP+ linked geraniol oxidation by fluorescence analysis.
Target sequence in this assay (O60218 whole entry): as above
The subject of assay [7] is HeLa. The experiment in a line: Cytotoxicity against human HeLa cells after 24 hrs by trypan blue dye exclusion assay. The assay is classed as functional. The settings on record: read-out: LD50 (the source's name).
The species entered for a further assay is Homo sapiens. The assay is described as follows: Selectivity ratio of IC50 for human recombinant N-terminus His6-tagged AKR1B1 to IC50 for human recombinant N-terminus His6-tagged AKR1B10. In outline: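 IC50 values for purified recombinant AKR1B1 and AKR1B10 were each determined at 25 °C in 0.1 M potassium phosphate, pH 7.4, with 0.1 mM NADPH and 0.2 mM pyridine-3-aldehyde, by NADPH absorbance at 340 nm. Each IC50 is the mean of at least three determinations. The ratio is AKR1B1 IC50 over AKR1B10 IC50.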

Assay [8] has as its target T1, Aldo-keto reductase family 1 member B10. The experiment in a line: Inhibition of AKR1B10-mediated farnesal metabolism in human HeLa cells preincubated for 2 hrs measured after 6 hrs following [1-14C]farnesol addition. The assay is classed as cell-based. The essentials:
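HeLa cells were transfected with pGW1-AKR1B10 and pretreated with inhibitor at a range of concentrations for 2 h. They were then incubated with [1-¹⁴C]farnesol for 6 h, and reduction of the resulting farnesal was analysed. Percent inhibition is the mean of duplicate experiments.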
Target sequence in this assay (O60218 whole entry): as above

Assay [9] has as its target Aldo-keto reductase family 1 member B10 (Homo sapiens, UniProt O60218, Q114T). The experiment in a line: Competitive inhibition at human recombinant N-terminus His6-tagged AKR1B10 Gln114Thr mutant expressed in Escherichia coli BL21 DE3 assessed as inhibition of NADP+ linked geraniol oxidation by fluorescence analysis.
Assay [10] concerns the target T2, Aldo-keto reductase family 1 member A1 (Homo sapiens) (UniProt P14550).
T2 sequence (whole entry): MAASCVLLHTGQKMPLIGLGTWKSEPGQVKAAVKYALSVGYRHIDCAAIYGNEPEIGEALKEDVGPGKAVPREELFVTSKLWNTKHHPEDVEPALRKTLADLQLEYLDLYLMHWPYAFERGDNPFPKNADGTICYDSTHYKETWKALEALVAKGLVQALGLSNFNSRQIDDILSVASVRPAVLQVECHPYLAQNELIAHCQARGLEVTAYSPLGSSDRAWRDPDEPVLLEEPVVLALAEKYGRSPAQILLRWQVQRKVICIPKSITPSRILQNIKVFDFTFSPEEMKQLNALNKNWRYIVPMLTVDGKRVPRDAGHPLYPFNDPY
The experiment in a line: Inhibition of human AKR1A1 at 30 uM.

The target of assay [11] is Aldo-keto reductase family 1 member B10 (Homo sapiens, UniProt O60218, S304A). The assay is described as follows: Competitive inhibition at human recombinant N-terminus His6-tagged AKR1B10 Ser304Ala mutant expressed in Escherichia coli BL21 DE3 assessed as inhibition of NADP+ linked geraniol oxidation by fluorescence analysis.
Assay [12] has as its target Aldo-keto reductase family 1 member B10 (Homo sapiens, UniProt O60218, Q303S/V301L). The experiment in a line: Competitive inhibition at human recombinant N-terminus His6-tagged AKR1B10 Val301Leu/Gln303Ser double mutant expressed in Escherichia coli BL21 DE3 assessed as inhibition of NADP+ linked geraniol oxidation by fluorescence analysis.
Assay [13] concerns U-937. The assay is described as follows: Growth inhibition of AKR1B10-overexpressing human U937 cells at 0.2 uM by trypan blue dye exclusion assay. It is filed as functional, cell-based. The essentials: as §1
The target in assay [14] is Aldo-keto reductase family 1 member B10 (Homo sapiens, UniProt O60218, Q303S). The experiment in a line: Competitive inhibition at human recombinant N-terminus His6-tagged AKR1B10 Gln303Ser mutant expressed in Escherichia coli BL21 DE3 assessed as inhibition of NADP+ linked geraniol oxidation by fluorescence analysis.
Assay [15] has as its target T1, Aldo-keto reductase family 1 member B10. The settings on record: HeLa, 0.2 uM.
Target sequence in this assay (O60218 whole entry, looked up): as the sequence (O60218 whole entry) above
Assay [16] shares this target. The assay is described as follows: Competitive inhibition at human recombinant N-terminus His6-tagged AKR1B10 expressed in Escherichia coli BL21 DE3 assessed as inhibition of NADP+ linked geraniol oxidation by fluorescence analysis. In outline:
(§2)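 Recombinant wild-type or mutant AKR1B10 with N-terminal 6-His tag was expressed in E. coli BL21(DE3) pLysS and purified to homogeneity. The Phe123Ala mutant was made by site-directed mutagenesis. Kinetics used NADP+-linked geraniol oxidation, read by NADPH fluorescence (ex 340/em 455 nm) at 25 °C. Five substrate concentrations (0.5–5 × Km) were run with saturating coenzyme. Ki is the mean of at least three determinations.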
Target sequence in this assay (O60218 whole entry): as the sequence (O60218 whole entry) above

Assay [17] addresses Aldo-keto reductase family 1 member B10 (Homo sapiens, UniProt O60218, W220Y). The experiment in a line: Competitive inhibition at human recombinant N-terminus His6-tagged AKR1B10 Trp220Tyr mutant expressed in Escherichia coli BL21 DE3 assessed as inhibition of NADP+ linked geraniol oxidation by fluorescence analysis.
In assay [18] the target is Aldo-keto reductase family 1 member B10 (Homo sapiens, UniProt O60218, F123A). The experiment in a line: Competitive inhibition at human recombinant N-terminus His6-tagged AKR1B10 Phe123Ala mutant expressed in Escherichia coli BL21 DE3 assessed as inhibition of NADP+ linked geraniol oxidation by fluorescence analysis. In outline: as §2
In assay [19] the target is Aldo-keto reductase family 1 member B10 (Homo sapiens, UniProt O60218, V301L). The experiment in a line: Competitive inhibition at human recombinant N-terminus His6-tagged AKR1B10 Val301Leu mutant expressed in Escherichia coli BL21 DE3 assessed as inhibition of NADP+ linked geraniol oxidation by fluorescence analysis.

Each structure is given as a SMILES string. Activity calls are given as the source filed them. No cut-off for these calls is given here.

Aldo-keto reductase family 1 member B10 (Homo sapiens, UniProt O60218, W220Y), sequence (O60218 whole entry W220Y): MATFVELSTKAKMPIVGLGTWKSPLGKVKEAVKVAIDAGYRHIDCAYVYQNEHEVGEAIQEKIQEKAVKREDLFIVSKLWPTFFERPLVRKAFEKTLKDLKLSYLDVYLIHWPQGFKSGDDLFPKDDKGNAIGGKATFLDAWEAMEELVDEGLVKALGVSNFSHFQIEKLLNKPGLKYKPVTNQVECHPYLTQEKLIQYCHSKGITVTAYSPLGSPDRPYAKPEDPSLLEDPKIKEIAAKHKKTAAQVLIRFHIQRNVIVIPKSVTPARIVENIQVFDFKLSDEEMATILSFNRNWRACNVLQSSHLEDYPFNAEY
Aldo-keto reductase family 1 member B10 (Homo sapiens, UniProt O60218, Q303S), sequence (O60218 whole entry Q303S): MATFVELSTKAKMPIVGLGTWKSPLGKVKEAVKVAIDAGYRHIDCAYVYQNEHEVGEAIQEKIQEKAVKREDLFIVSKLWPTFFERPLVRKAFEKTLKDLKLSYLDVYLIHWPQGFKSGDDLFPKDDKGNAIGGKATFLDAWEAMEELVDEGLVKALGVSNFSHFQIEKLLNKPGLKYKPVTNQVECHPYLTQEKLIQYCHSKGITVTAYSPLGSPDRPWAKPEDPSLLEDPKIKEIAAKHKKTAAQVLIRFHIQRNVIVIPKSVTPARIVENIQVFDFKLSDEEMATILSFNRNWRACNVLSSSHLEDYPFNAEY
Aldo-keto reductase family 1 member B10 (Homo sapiens, UniProt O60218, Q114T), sequence (O60218 whole entry Q114T): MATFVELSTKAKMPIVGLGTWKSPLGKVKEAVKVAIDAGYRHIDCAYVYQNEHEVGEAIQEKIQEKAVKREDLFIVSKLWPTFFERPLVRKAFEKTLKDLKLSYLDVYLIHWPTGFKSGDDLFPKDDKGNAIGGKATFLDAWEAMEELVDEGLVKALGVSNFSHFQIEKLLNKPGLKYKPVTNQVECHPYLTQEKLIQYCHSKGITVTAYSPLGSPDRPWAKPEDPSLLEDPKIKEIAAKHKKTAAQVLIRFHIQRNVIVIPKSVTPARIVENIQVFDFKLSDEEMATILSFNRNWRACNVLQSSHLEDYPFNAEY
Aldo-keto reductase family 1 member B10 (Homo sapiens, UniProt O60218, F123A), sequence (O60218 whole entry F123A): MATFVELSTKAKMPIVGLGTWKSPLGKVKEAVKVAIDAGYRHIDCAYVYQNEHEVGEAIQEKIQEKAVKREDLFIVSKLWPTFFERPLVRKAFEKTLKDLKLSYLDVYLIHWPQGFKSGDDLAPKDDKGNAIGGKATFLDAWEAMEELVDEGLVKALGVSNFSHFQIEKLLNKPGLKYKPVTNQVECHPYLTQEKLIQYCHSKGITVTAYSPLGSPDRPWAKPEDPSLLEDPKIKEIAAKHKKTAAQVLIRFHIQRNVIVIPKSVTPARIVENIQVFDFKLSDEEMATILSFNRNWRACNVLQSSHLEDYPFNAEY
Aldo-keto reductase family 1 member B10 (Homo sapiens, UniProt O60218, V301L), sequence (O60218 whole entry V301L): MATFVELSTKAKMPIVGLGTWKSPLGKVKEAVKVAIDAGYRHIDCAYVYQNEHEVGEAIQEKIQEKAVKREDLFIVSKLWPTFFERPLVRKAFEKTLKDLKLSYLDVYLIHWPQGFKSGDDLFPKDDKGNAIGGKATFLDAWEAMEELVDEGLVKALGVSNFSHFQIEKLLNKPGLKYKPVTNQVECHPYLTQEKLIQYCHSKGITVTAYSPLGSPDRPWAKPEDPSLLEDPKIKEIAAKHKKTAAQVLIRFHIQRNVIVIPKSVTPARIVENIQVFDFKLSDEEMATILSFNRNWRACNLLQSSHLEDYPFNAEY
Aldo-keto reductase family 1 member B10 (Homo sapiens, UniProt O60218, S304A), sequence (O60218 whole entry S304A): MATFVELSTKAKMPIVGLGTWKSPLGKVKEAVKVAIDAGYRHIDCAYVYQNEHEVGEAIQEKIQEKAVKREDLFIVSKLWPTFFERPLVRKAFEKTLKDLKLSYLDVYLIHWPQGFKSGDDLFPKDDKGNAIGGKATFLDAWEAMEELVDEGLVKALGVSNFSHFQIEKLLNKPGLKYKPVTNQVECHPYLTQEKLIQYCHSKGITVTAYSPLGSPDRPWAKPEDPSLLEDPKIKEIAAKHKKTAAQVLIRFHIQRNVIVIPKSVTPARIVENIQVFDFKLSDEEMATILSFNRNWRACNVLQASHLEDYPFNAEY
Aldo-keto reductase family 1 member B10 (Homo sapiens, UniProt O60218, Q303S/V301L), sequence (O60218 whole entry V301L/Q303S): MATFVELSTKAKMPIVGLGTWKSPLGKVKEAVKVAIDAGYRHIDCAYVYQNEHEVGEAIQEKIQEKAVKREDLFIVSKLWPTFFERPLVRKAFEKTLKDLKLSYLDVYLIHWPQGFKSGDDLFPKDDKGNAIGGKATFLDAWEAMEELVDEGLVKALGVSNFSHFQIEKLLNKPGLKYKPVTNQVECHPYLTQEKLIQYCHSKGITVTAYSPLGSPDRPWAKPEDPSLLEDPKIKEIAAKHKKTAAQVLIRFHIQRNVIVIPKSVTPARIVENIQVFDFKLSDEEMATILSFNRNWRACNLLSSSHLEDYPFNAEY

As a reminder, the IC50 is the midpoint of a concentration-inhibition curve. The Ki is the equilibrium dissociation constant of an inhibitor or competing ligand from its target. In the case of `O=C(/C=C/c1ccc(O)c(O)c1)OCCc1ccccc1` [CAFFEIC ACID PHENETHYL ESTER], the “growth inhibition (GI)” value in the assay on U-937 [1] is “Active”. Besides, the IC50 came out at 80 nM in assay [2] and 570 nM in assay [4]. Moreover, the “growth inhibition (GI)” value with HeLa [3] and in the assay on U-937 [5] was “inactive” in each case. The Ki in [6] came to 46 nM. Further, the CC50 in the assay with HeLa [7] is 56000 nM. For the same compound, the Ratio IC50 in the assay listed under Homo sapiens was 7.
In the case of `COc1cc(O)ccc1/C=C/C(=O)OCCCc1ccc(O)cc1`, the IC50 in assay [2] is 23 nM; in assay [4] it was 11000 nM. Further, in the assay listed under Homo sapiens, the Ratio IC50 amounted to 478.
In the case of `O=C(/C=C/c1ccc(O)cc1)OCCc1ccccc1`, the figures for the half-inhibitory concentration (IC50) in assay [2] and in assay [4] were 69 nM and 2200 nM, respectively. In addition, in the assay listed under Homo sapiens, the Ratio IC50 amounted to 31.
Regarding `CC(C)=CCc1cc(/C=C/C(=O)O)cc(CC=C(C)C)c1O` [ARTEPILLIN], the IC50 came out at 53000 nM in assay [2] and 23000 nM in assay [4].
In the case of `CC(C)OC(=O)/C=C/c1ccc(O)cc1` [ISOPROPYL 3-(4-HYDROXYPHENYL)ACRYLATE], the concentration for half-maximal inhibition (IC50) amounted to 920 nM in assay [2] and 6100 nM in [4]. Besides, the Ratio IC50 in the assay listed under Homo sapiens was determined as 7.
Regarding `O=C(O)/C=C/c1ccc(O)c(O)c1` [CAFFEIC ACID], the IC50 in assay [2] stood at 90000 nM.
Take `O=C(/C=C/c1ccc(O)c(O)c1)OCc1ccccc1` [BENZYL CAFFEATE]: the figures for the IC50 in assay [2] and in [4] were 210 nM and 400 nM, respectively. Also, the Ratio IC50 in the assay listed under Homo sapiens is 2.
As for `COc1cc(O)ccc1/C=C/C(=O)OCCCc1cccc(O)c1`, the IC50 in assay [2] amounted to 6.2 nM; in assay [8], 300 nM; in assay [4] it was 4900 nM. Further, the “growth inhibition (GI)” value in the assay on HeLa [3] and with U-937 [5] was “inactive” throughout. Further, the inhibitory constant (Ki) worked out at 7.6 nM in assay [9]; 3.5 nM in assay [11]; 23 nM in [12]; 7.1 nM in [14]; 2.6 nM in [16]; 15 nM in assay [17]. Further, the Ki in [18] is 5.1 nM; in assay [19] it was 5.8 nM. Further, the inhibition result in assay [10] was “inactive”. Besides, the “growth inhibition (GI)” value with U-937 [13] was “Active”. For the same compound, the inhibition entry in assay [15] is “Active”. In the assay with HeLa [7], the CC50 was 36000 nM. The Ratio IC50 in the assay listed under Homo sapiens worked out at 790.
Turning to `O=C(/C=C/c1ccc(O)c(O)c1)O[C@@H]1[C@H](O)C[C@@](O)(C(=O)O)C[C@H]1OC(=O)/C=C/c1ccc(O)c(O)c1` (relative stereo), in [2], the IC50 was found to be 240 nM.
Turning to `COc1cc(O)ccc1/C=C/C(=O)OCCCc1ccccc1O`, the IC50 in [2] turned out to be 9 nM; in assay [4] it was 6900 nM. The Ratio IC50 in the assay listed under Homo sapiens turned out to be 766.
The like results for `COc1cc(O)ccc1/C=C/C(=O)OCCc1ccccc1O` were, in that order, 17 nM, 9500 nM and 558.
In the same order, the values of `O=C(/C=C/c1ccc(O)cc1)OCCCc1ccccc1` are 21 nM, 1100 nM and 52.
The like results for `COc1cc(O)ccc1/C=C/C(=O)OCCc1ccccc1` were, in that order, 13 nM, 7200 nM and 554.
As to `COc1cc(O)ccc1/C=C/C(=O)OCCCc1ccccc1`, the IC50 worked out at 16 nM in assay [2] and 11000 nM in assay [4]. The Ratio IC50 in the assay listed under Homo sapiens turned out to be 688.
In the same order, the values of `O=C(/C=C/c1ccc(O)cc1)OCc1ccccc1` are 130 nM, 2200 nM and 17.
Consider `O=C(/C=C/c1ccccc1)OCCc1ccccc1` [PHENETHYL CINNAMATE], for which the IC50 is 18000 nM in [2] and 23000 nM in [4]. Moreover, in the assay listed under Homo sapiens, the Ratio IC50 was found to be 1.
Turning to `CC(C)=CCc1cc(/C=C/C(=O)O)ccc1O` [DRUPANIN], the IC50 came out at 49000 nM in assay [2] and 38000 nM in assay [4].
Take `O=C(/C=C/c1cccc(O)c1)OCCc1ccccc1`: the figures for the 50% inhibitory concentration (IC50) in assay [2] and in assay [4] were 19000 nM and 73000 nM, respectively. Also, the Ratio IC50 in the assay filed under Homo sapiens was found to be 4.
In the case of `O=C(/C=C/c1cccc(O)c1)OCCCc1ccccc1`, the figures for the IC50 in assay [2] and in [4] were 3100 nM and 41000 nM, respectively. Moreover, the Ratio IC50 in the assay filed under Homo sapiens came to 13.
For `O=C(/C=C/c1ccc(O)c(O)c1)O[C@@H]1C[C@](O)(C(=O)O)C[C@@H](O)[C@H]1O` (relative stereo) [CHLOROGENIC ACID], the IC50 in [2] turned out to be 7900 nM.
Regarding `O=C(/C=C/c1ccc(O)c(O)c1)O[C@@H]1C[C@](O)(C(=O)O)C[C@@H](OC(=O)/C=C/c2ccc(O)c(O)c2)[C@H]1O` (relative stereo), the 50% inhibitory concentration (IC50) is 130 nM in assay [2] and 88 nM in assay [4].
Consider `COc1cc(O)ccc1/C=C/C(=O)OCCc1ccc(O)cc1`, for which the 50% inhibitory concentration (IC50) in [2] turned out to be 14 nM; in assay [4], 3200 nM. The Ratio IC50 in the assay filed under Homo sapiens was 229.
Turning to `O=C(O)/C=C/c1ccc(O)cc1` [COUMARIC ACID], the values for the IC50 in assay [2] and in assay [4] were 63000 nM and 76000 nM, respectively.
As to `COc1cc(O)ccc1/C=C/C(=O)OCCc1cccc(O)c1`, the IC50 in [2] stood at 13 nM; in [4], 7300 nM. Moreover, the Ratio IC50 in the assay filed under Homo sapiens is 562.
